In ChEMBL document CHEMBL1123492, “Carboxyl-modified amino acids and peptides as protease inhibitors” (J Med Chem, 1986):
Values belong to the compound of their own block, whether it stands above or below them. Where a SMILES comes first, the peptide text is derived from it.

Experiments:
Papain = biological target: T1, Papain (Carica papaya, UniProt P00784); assay: Compound was tested for Inhibition of Papain
T1 sequence (P00784 whole entry): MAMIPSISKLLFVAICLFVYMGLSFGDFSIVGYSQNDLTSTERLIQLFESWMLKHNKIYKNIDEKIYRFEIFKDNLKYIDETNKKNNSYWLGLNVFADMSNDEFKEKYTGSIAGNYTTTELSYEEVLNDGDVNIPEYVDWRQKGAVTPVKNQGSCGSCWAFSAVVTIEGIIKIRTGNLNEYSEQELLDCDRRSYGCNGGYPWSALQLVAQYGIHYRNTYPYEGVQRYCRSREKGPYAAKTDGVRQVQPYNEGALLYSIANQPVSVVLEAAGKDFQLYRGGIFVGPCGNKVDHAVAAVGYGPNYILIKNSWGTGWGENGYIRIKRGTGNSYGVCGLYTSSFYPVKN
Outline: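 Papain activated 45 min at 25 °C in 50 mM phosphate pH 6.2 with 1 mM EDTA and 0.25 mM cysteine, made fresh daily. N-Cbz-Gly p-nitrophenyl ester hydrolysis at 25 °C read at 340 nm (Δε 6000 M⁻¹ cm⁻¹), corrected for nonenzymic hydrolysis. Compounds in acetonitrile or DMF, final <2.5% v/v. Reversible Ki by Lineweaver–Burk; irreversible Ki and k2 by Kitz–Wilson.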

Chymotrypsinogen A = Chymotrypsinogen A (Bos taurus, UniProt P00766); assay: Compound was tested for Inhibition of Chymotrypsinogen
Outline: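 Chymotrypsin hydrolysis of glutaryl-L-Phe p-nitroanilide followed photometrically. Km of substrate and Ki of reversible inhibitors from Lineweaver–Burk double-reciprocal plots, Ki from replots of Km(app)/Vmax vs [I]; slopes and intercepts by linear regression. Test compounds added in methanol (<5% of final volume).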

Dipeptidyl peptidase 1 [1] = biological target: T2, Dipeptidyl peptidase 1 (Homo sapiens, UniProt P53634); assay: Compound was tested for Inhibition of Dipeptidyl aminopeptidase 1
Outline: (§1)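 Cathepsin C diluted 1:200 daily in ice-cold 50 mM citrate pH 5 with 10 mM cysteamine. Gly-Phe p-nitroanilide hydrolysis at 37 °C read at 405 nm (Δε 9900 M⁻¹ cm⁻¹), started by adding substrate to prewarmed enzyme/inhibitor. Irreversible inhibition: enzyme preincubated with varied inhibitor levels, aliquots diluted into substrate over time. k_app from ln(% activity) vs time; Ki and k2 from 1/k_app vs 1/[I].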

[2] = Compound was tested for Inhibition of leucine aminopeptidase-C
[3] = Compound was tested for Inhibition of Leucine aminopeptidase-M
[4] = Compound was tested for Inhibition of Leucine aminopeptidase-M; NI is No inhibition at 40 mM
Dipeptidyl peptidase 1 [5] = biological target: T2, Dipeptidyl peptidase 1; assay: Compound was tested for Inhibition of dipeptidyl Dipeptidyl aminopeptidase 1; outline: as §1

T2 sequence (P53634 25-134 limits assumed): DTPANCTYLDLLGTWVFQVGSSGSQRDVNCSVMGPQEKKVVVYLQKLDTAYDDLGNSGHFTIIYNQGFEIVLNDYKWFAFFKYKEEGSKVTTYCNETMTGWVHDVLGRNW
T2 sequence (P53634 231-394 limits assumed): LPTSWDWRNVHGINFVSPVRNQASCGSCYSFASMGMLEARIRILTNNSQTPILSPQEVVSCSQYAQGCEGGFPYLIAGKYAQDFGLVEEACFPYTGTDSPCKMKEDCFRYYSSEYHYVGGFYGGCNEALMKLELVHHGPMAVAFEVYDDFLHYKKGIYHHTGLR
T2 sequence (P53634 395-463 limits assumed): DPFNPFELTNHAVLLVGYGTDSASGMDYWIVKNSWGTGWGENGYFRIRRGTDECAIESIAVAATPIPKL

Ki (Papain): 9.2 mM
Structure (SMILES): C=CCNC(=O)C(Cc1ccccc1)NC(C)=O (stereo not drawn)

Ki (Papain): 0.095 mM
Structure (SMILES): CC(=O)NC(Cc1ccccc1)C(=O)NCC(=N)S (stereo not drawn)

Ki (Chymotrypsinogen A): 30.8 mM
Structure (SMILES): COC(=O)/C=C/C(Cc1ccccc1)NC(C)=O (stereo not drawn)

Ki (Papain): 19.5 mM
Structure (SMILES): COC(=O)CCCNC(=O)C(Cc1ccccc1)NC(C)=O (stereo not drawn)

Ki (Dipeptidyl peptidase 1 [1]): 0.0027 mM
Structure (SMILES): N#CC(Cc1ccccc1)NC(=O)CN (stereo not drawn)

Ki (Chymotrypsinogen A): 23 mM
Structure (SMILES): CC(=O)NC(Cc1ccccc1)C(N)=S (stereo not drawn)

Ki (Chymotrypsinogen A): 29.4 mM
Structure (SMILES): CC(=O)NC(/C=C/S(C)(=O)=O)Cc1ccccc1 (stereo not drawn)

Ki (Papain): 0.0011 mM
Structure (SMILES): CC(=O)NC(Cc1ccccc1)C(=O)NCC#N (stereo not drawn)

Ki [2]: 23.7 mM | Ki [3]: 61 mM
Structure (SMILES): COC(=O)/C=C/C(N)Cc1ccccc1 (stereo not drawn)

Ki (Chymotrypsinogen A): 5.3 mM
Structure (SMILES): CC(=O)NC(C#N)Cc1ccccc1 (stereo not drawn)

Ki (Dipeptidyl peptidase 1 [1]): 0.18 mM
Structure (SMILES): CS(=O)(=O)/C=C/C(Cc1ccccc1)NC(=O)CN (stereo not drawn)

Ki (Dipeptidyl peptidase 1 [1]): 0.22 mM
Structure (SMILES): COC(=O)/C=C/C(Cc1ccccc1)NC(=O)CN (stereo not drawn)

Ki [2]: 26.4 mM | Ki [3]: 67 mM
Structure (SMILES): N#CC(N)Cc1ccccc1 (stereo not drawn)

Ki [2]: 14.1 mM | Ki [3]: 14.8 mM
Structure (SMILES): NC(=O)C(N)Cc1ccccc1 (stereo not drawn)

Structure (SMILES): CS(=O)(=O)/C=C/C(N)Cc1ccccc1 (stereo not drawn)
Ki [2]: 8.8 mM | Ki [3]: 3.7 mM

Ki (Chymotrypsinogen A): 13.9 mM
Structure (SMILES): CC(=O)NC(Cc1ccccc1)C(N)=O (stereo not drawn)

Ki [4]: No inhibition
Structure (SMILES): N=C(S)C(N)Cc1ccccc1 (stereo not drawn)

Ki (Papain): 4.7 mM
Structure (SMILES): CC(=O)N[C@@H](Cc1ccccc1)C(=O)NCC(N)=O (Ac-Phe-Gly-NH2)

Ki (Dipeptidyl peptidase 1 [5]): 6.2 mM
Structure (SMILES): NCC(=O)N[C@@H](Cc1ccccc1)C(N)=O (H-Gly-Phe-NH2)
